# Measurements pooled from the literature.
# Each line is one published result; the experiments were not run side by side.
# Cell line: WI-38
# Observed: cell growth or viability
Compound,test,conditions,endpoint,value
c1ccc(CNCc2cc3c(-c4ccccc4)n[nH]c3c(Nc3ccccc3)n2)cc1,MTS,48 h,IC50,8.2 µM
C=C(c1ccc(C(=O)O)cc1)c1cc2c(cc1C)C(C)(C)CCC2(C)C,MTT,72 h,EC50,76 µM
N#Cc1cc2c(-c3ccccc3)n[nH]c2c(Nc2ccccc2)n1,MTS,48 h,IC50,> 10 µM
CN(C)CCCOc1cc(NC(=O)c2cc(Cl)cc(C(=O)Nc3cc(OCCCN(C)C)c4ccccc4n3)n2)nc2ccccc12,ATP luminescence,72 h,IC50,3.6 µM
CS(=O)(=O)CCNCc1ccc(-c2ccc3ncnc(Nc4ccc(OCc5cccc(F)c5)c(Cl)c4)c3c2)o1,MTT,72 h,EC50,32 µM
COc1cc(Nc2nc(C#N)cc3c(-c4ccccc4)n[nH]c23)cc(OC)c1OC,MTS,48 h,IC50,> 10 µM
CN(C)CCCOc1cc(NC(=O)c2cccc(C(=O)Nc3cc(OCCCN(C)C)c4ccccc4n3)n2)nc2ccccc12,ATP luminescence,72 h,IC50,2.1 µM
Cc1nc(Nc2ncc(C(=O)Nc3c(C)cccc3Cl)s2)cc(N2CCN(CCO)CC2)n1,MTT,72 h,EC50,0.7 µM
C#CCOc1cc(C(=O)Nc2cc(OCCN)c3ccccc3n2)nc(C(=O)Nc2cc(OCCN)c3ccccc3n2)c1,ATP luminescence,72 h,IC50,4 µM
Cc1cccc(-n2ncc(Br)c(Br)c2=O)c1,resazurin,96 h,IC50,2.61 µM
